Legend:
[1] = test system: A549 cell line; assay: MTT antiproliferative test, A549; type: cell-based; conditions: Homo sapiens, A549, read-out: IC50 (n = 3), antiproliferative effect vs A549
[2] = test system: MCF-7 cell line; assay: MTT antiproliferative test, MCF-7; type: cell-based; conditions: Homo sapiens, MCF7, read-out: IC50 (n = 3), antiproliferative effect vs MCF-7
[3] = target: EGFR^WT (Homo sapiens, UniProt P00533); assay: HTRF kinase inhibitory assay, EGFR^WT; type: biochemical
[4] = target: EGFR^T790M (Homo sapiens, UniProt P00533, T790M); assay: biochemical; type: biochemical
[5] = Antioxidant activity by ABTS method; conditions: absorbance at 734 nm
Method in brief: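 ABTS radical cation was generated by mixing ammonium peroxodisulfate (65 mmol/dm3) with ABTS in phosphate buffer pH 7.4 and leaving it overnight. The stock was diluted in phosphate buffer pH 7.4 and A734 was read. Test compound was added after 1 min, mixed, and A734 was re-read. Results are expressed as trolox equivalents from a linear trolox calibration (absorbance decrease vs concentration).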

Row | SMILES | IC50 [1] [µM] | IC50 [2] [µM] | IC50 [3] [µM] | IC50 [4] [µM] | times the activity of gefitinib vs EGFR^T790M ([4]; ratio of IC50 vs gefitinib) [times] | radical scavenging activity (ABTS) [5] [%]
1 | C#Cc1cccc(Nc2ncnc3cc(OCCOC)c(OCCOC)cc23)c1 [erlotinib, reference compound] | 19.3 ± 1.85 | 21.8 ± 1.85 | – | – | – | –
2 | N#Cc1sc2sc(C#N)c(N)c2c1N [Compound 1, 3,4-diaminothieno[2,3-b]thiophene-2,5-dicarbonitrile] | 5.09 ± 0.15 | 8.57 ± 0.31 | 0.29 ± 0.05 | 7.89 ± 0.31 | 2.71 | –
3 | Nc1c(-c2nnn[nH]2)sc2sc(-c3nnn[nH]3)c(N)c12 [Compound 7, 2,5-Di(1H-tetrazol-5-yl)thieno[2,3-b]thiophene-3,4-diamine] | 8.27 ± 0.16 | 17.3 ± 0.71 | 3.27 ± 0.16 | 16.3 ± 0.61 | – | –
4 | N=c1c2sc3sc4c(=N)n(-c5ccccc5)c(=O)[nH]c4c3c2[nH]c(=O)n1-c1ccccc1 [Compound 5, 1,8-Diimino-2,7-diphenyl-1,4,7,8-tetrahydro-2H,5H-9,10-dithia-2,4,5,7-tetraaza-indeno[1,2-a]indene-3,6-dione] | 7.54 ± 0.32 | 17.3 ± 0.71 | 2.02 ± 0.12 | 15.1 ± 0.51 | – | 70

From PMC9753534 (ACS Omega, 2022)
